pIC50, pKi: −log10 of the molar value. Active and inactive are the calls of the source. The calls are words filed in the database; no cut-off is given here.
Columns and labels:
[1] = biological target: Botulinum neurotoxin type A (Clostridium botulinum) (UniProt P0DPI0); test: Inhibition of recombinant Clostridium botulinum neurotoxin serotype A light chain assessed as Kinact to KI ratio at 50 uM after 1.5 hrs by SNAPtide FRET based assay
[2] = Glutathione reactivity at 1 mM in presence of 1 mM glutathione containing PBS and 1 mM EDTA buffer at pH 7.4 assessed as remaining GSH level after 10 seconds by spectrophotometry by Ellman's method
Procedure, shortened: (§1)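 Compound (1 mM) incubated with glutathione (1 mM) in PBS + 1 mM EDTA, pH 7.4. At each time point, an aliquot was diluted 1:10 into 4 mg/mL DTNB and absorbance read at 412 nm. Compound blanks included. Free GSH quantified against a 0–1.25 mM GSH standard curve and expressed as % remaining.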

[3] = Glutathione reactivity at 1 mM in presence of 1 mM glutathione containing PBS and 1 mM EDTA buffer at pH 7.4 assessed as remaining GSH level after 30 mins by spectrophotometry by Ellman's method; procedure, shortened: as §1
[4] = biological target: T1, Botulinum neurotoxin type A (Clostridium botulinum, UniProt P0DPI0); test: Competitive inhibition of recombinant Clostridium botulinum neurotoxin serotype A light chain assessed as [13C]-labeled 9-mer cleavage product formation using 66-mer substrate after 25 mins by LC-MS method; conditions: for pIC50: read-out: IC50
T1 sequence (P0DPI0 2-448 limits assumed): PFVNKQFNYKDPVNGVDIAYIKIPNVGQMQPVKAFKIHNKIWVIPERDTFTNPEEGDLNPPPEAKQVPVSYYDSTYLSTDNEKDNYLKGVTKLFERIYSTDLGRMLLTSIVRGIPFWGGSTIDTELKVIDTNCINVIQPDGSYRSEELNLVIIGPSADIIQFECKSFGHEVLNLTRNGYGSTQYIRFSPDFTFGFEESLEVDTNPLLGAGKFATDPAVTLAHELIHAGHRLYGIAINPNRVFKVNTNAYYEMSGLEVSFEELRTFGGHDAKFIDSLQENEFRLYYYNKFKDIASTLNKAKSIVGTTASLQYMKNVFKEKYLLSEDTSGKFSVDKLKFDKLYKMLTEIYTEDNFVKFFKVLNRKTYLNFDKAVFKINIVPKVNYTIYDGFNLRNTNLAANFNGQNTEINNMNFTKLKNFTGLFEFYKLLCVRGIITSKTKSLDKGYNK
Procedure, shortened: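 66-mer SNAP-25 substrate (5 µM) cleaved by recombinant BoNT/A LC (0.8 nM) in 40 mM HEPES pH 7.4 for 25 min. Quenched with 20% TFA. 13C-labelled 9-mer internal standard added, and cleavage product quantified by LCMS relative to it. IC50 derived from initial velocities using the rearranged IC50 equation.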

[5] = Glutathione reactivity at 1 mM in presence of 1 mM glutathione containing PBS and 1 mM EDTA buffer at pH 7.4 assessed as second order rate constant by spectrophotometry by Ellman's method
Procedure, shortened: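 Compound and glutathione (1 mM each) in PBS + 1 mM EDTA, pH 7.4. Free thiol followed over time by 1:10 dilution into 4 mg/mL DTNB, A412, with compound blanks and a GSH standard curve. Second-order kGSH of Michael adduct formation derived from 1/[GSH] − 1 = 2kGSH·t.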

[6] = Glutathione reactivity at 1 mM in presence of 1 mM glutathione containing PBS and 1 mM EDTA buffer at pH 7.4 assessed as remaining GSH level after 1 hr by spectrophotometry by Ellman's method; procedure, shortened: as §1
[7] = biological target: T1, Botulinum neurotoxin type A; test: Competitive inhibition of recombinant Clostridium botulinum neurotoxin serotype A light chain assessed as reduction in benzoquinone-mediated BoNT/A inactivation by SNAPtide FRET based assay
[8] = biological target: T1, Botulinum neurotoxin type A; test: Competitive inhibition of recombinant Clostridium botulinum neurotoxin serotype A light chain assessed as reduction in initial rates of BoNT/A LC activity by SNAPtide FRET based assay
Procedure, shortened: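 Recombinant 425-aa BoNT/A LC (18.5 nM) and SNAPtide (5 µM) in 40 mM HEPES + 0.1% Triton X-100, pH 7.4. Cleavage read by fluorescence. Velocities fitted to V = Vcontrol/(1 + [I]/IC50) to give IC50.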

[9] = biological target: T1, Botulinum neurotoxin type A; test: Competitive inhibition of Clostridium botulinum neurotoxin serotype A light chain
[10] = biological target: Botulinum neurotoxin type A (Clostridium botulinum) (UniProt P0DPI0); test: Irreversible inhibition of recombinant Clostridium botulinum neurotoxin serotype A light chain assessed as Kinact to KI ratio after 1.5 hrs by SNAPtide FRET based assay
[11] = biological target: Botulinum neurotoxin type A (Clostridium botulinum) (UniProt P0DPI0); test: Time dependent inhibition of recombinant Clostridium botulinum neurotoxin serotype A light chain assessed as Kinact to KI ratio at 200 uM by SNAPtide FRET based assay
Procedure, shortened: (§2)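 Recombinant 425-residue BoNT/A light chain (18.5 nM) with 5 µM SNAPtide FRET substrate in 40 mM HEPES, 0.1% Triton X-100, pH 7.4. Inhibitor is present with enzyme and substrate, without preincubation, across a range of concentrations.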

[12] = biological target: Botulinum neurotoxin type A (Clostridium botulinum) (UniProt P0DPI0); test: Time dependent inhibition of recombinant Clostridium botulinum neurotoxin serotype A light chain assessed as Kinact to KI ratio after 1.5 hrs by SNAPtide FRET based assay; procedure, shortened: as §2
[13] = biological target: Botulinum neurotoxin type A (Clostridium botulinum) (UniProt P0DPI0); test: Inhibition of recombinant Clostridium botulinum neurotoxin serotype A light chain assessed as [13C]-labeled 9-mer cleavage product formation at 50 uM using 66-mer substrate after 25 mins by LC-MS method
Procedure, shortened: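 Inhibitors at 50 µM with recombinant BoNT/A LC (0.8 nM) and 66-mer substrate (5 µM) in 40 mM HEPES pH 7.4. Cleavage ran 25 min, then quenched with 20% TFA. 9-mer product quantified by LCMS against a 13C-labelled 9-mer internal standard.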

Botulinum neurotoxin type A (Clostridium botulinum), sequence (P0DPI0 2-448 limits assumed): as above

Structure (SMILES) | Ratio [1] [M⁻¹ s⁻¹] | Activity [2] [%] | Activity [3] [%] | pIC50 [4] | also measured
COC1=CC(=O)C=CC1=O | 4.1 |  |  |  | 
CC1=CC(=O)C=C(C)C1=O |  | 22 | 0 |  | inhibition [1]: inactive
COC1=C(c2ccc(C)cc2)C(=O)C=CC1=O | 9.5 | 25 | 19 |  | 
O=C1C=CC(=O)C(Nc2cccc(C(=O)NCc3ccc(Oc4ccccc4)cc3)n2)=C1 | 1.7 |  |  | 5.64 | 
Cc1ccc(C2=CC(=O)c3ccccc3C2=O)cc1 | 0.91 |  |  |  | 
O=C1C=CC(=O)C(CCC(=O)O)=C1 | 1.2 |  |  |  | IC50 [4]: Not Active
CC1=CC(=O)c2ccccc2C1=O | 1.1 |  |  |  | 
COC1=CC(=O)C(OC)=C(c2ccc(C)cc2)C1=O | 0.82 | 89 | 49 |  | K [5]: 0.032 min⁻¹; Activity [6]: 35%
O=C1C=CC(=O)C(c2ccc(I)cc2)=C1 | 10 |  |  |  | 
COc1ccc(OC)c(CNCC(=O)Nc2cccc(OCc3ccccc3)c2)c1 |  |  |  | 4.60 | 
NCC(=O)Nc1ccc(Oc2ccccc2)cc1 |  |  |  | 3.92 | pIC50 [7]: 3.59; pIC50 [8]: 3.79
O=C(NCc1ccc(-c2ccccc2)cc1)c1nc[nH]n1 |  |  |  | 3.68 | 
O=C1C=CC(=O)C(c2ccccc2)=C1 | 9.7 | 21 | 8 |  | 
O=C1C=CC(=O)C(CNCC(=O)Nc2cccc(OCc3ccccc3)c2)=C1 |  |  |  | 4.74 | 
O=C1C=CC(=O)C(CC(=O)O)=C1 | 0.56 |  |  | 5.03 | 
O=C1C=CC(=O)C(Cn2cnc(C(=O)NCc3ccc(-c4ccccc4)cc3)n2)=C1 |  |  |  | 5.60 | 
ONCC12CC3CC(CC(C3)C1)C2 |  |  |  |  | pKi [9]: 6.34; pIC50 [7]: 5.82; pIC50 [8]: 5.80
O=C1C=CC(=O)c2c(O)cccc21 | 5.3 | 44 | 32 |  | Ratio [10]: 3.71 M⁻¹ s⁻¹; Ratio [11]: 3.35 M⁻¹ s⁻¹
O=C1C=CC(=O)c2c(O)ccc(O)c21 | 2.2 | 85 | 39 |  | K [5]: 0.025 min⁻¹; Activity [6]: 26%
O=C1C=C(Cl)C(=O)C=C1Cl | 84 | 0 | 0 |  | 

Structure (SMILES) | Ratio [1] [M⁻¹ s⁻¹] | Activity [2] [%] | Activity [3] [%] | pIC50 [4] | also measured
COc1ccc(OC)c(Cn2cnc(C(=O)NCc3ccc(-c4ccccc4)cc3)n2)c1 |  |  |  | 4.40 | 
CC1=CC(=O)C(C(C)C)=CC1=O | 0.38 |  |  |  | 
NCC(=O)Nc1cccc(OCc2ccccc2)c1 |  |  |  | 3.38 | 
O=C1C=CC(=O)C=C1 | 17 | 24 | 6 |  | Ratio [10]: 12.4 M⁻¹ s⁻¹; Ratio [12]: 11.8 M⁻¹ s⁻¹; inhibition [13]: Active
O=C1C=CC(=O)C(Nc2ccccn2)=C1 |  |  |  | 4.01 | 
COc1ccc(OC)c(Nc2cccc(C(=O)NCc3ccc(Oc4ccccc4)cc3)n2)c1 |  |  |  | 3.70 | 
O=C1C=CC(=O)C(Cl)=C1 | 51 |  |  |  | 
COC1=CC(=O)C=C(OC)C1=O |  | 45 | 0 |  | inhibition [1]: inactive
O=C1C=CC(=O)c2c(OCc3ccccc3)cccc21 | 2 | 57 | 39 |  | 
CC1=CC(=O)C=CC1=O | 2.5 | 35 | 5 |  | 
NCC(=O)NCc1ccc(-c2ccccc2)cc1 |  |  |  | 3.80 | 
COc1cccc2c1C(=O)C=CC2=O | 0.99 | 80 | 27 |  | K [5]: 0.053 min⁻¹; Activity [6]: 14%
C[C@]12CC[C@@H]3c4ccc(C5=CC(=O)C=CC5=O)cc4CC[C@H]3[C@@H]1CCC2=O | 3.9 |  |  |  | 
COC(=O)c1cccc(NC2=CC(=O)C=CC2=O)n1 |  |  |  | 4.85 | 
CC(=O)Oc1cccc2c1C(=O)C=CC2=O | 4 | 51 | 26 |  | 
O=C(NCc1ccc(Oc2ccccc2)cc1)c1ccccn1 |  |  |  | 3.24 | 
COC1=CC(=O)C(c2ccc(C)cc2)=CC1=O |  |  |  |  | inhibition [1]: inactive
O=C1C=CC(=O)c2cc(O)ccc21 | 0.94 | 71 | 32 |  | Ratio [10]: 1.17 M⁻¹ s⁻¹; K [5]: 0.036 min⁻¹; Activity [6]: 22%
O=C1C=CC(=O)c2ccccc21 | 2 | 47 | 20 |  | 

— ChEMBL document CHEMBL3351678, “Benzoquinones as inhibitors of botulinum neurotoxin serotype A” (Bioorg Med Chem, 2014)
